In ChEMBL document CHEMBL3580554, “Design, synthesis, and anticonvulsant activity of new hybrid compounds derived from 2-(2,5-dioxopyrrolidin-1-yl)propanamides and 2-(2,5-dioxopyrrolidin-1-yl)butanamides” (J Med Chem, 2015):

Legend:
Mus musculus [1] = experiment: Anticonvulsant activity in Swiss mouse assessed as protection against seizures at 300 mg/kg, ip dosed 0.25 hrs before initiation of maximal electroconvulsions by maximal electroshock test; type: functional
Method in brief: (§1)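 Mice were dosed i.p. at a fixed 300 or 100 mg/kg (6 Hz: 100 mg/kg only). Protection was then scored against MES, sc PTZ or 6 Hz seizures at pretreatment times of 0.25, 0.5, 1 and 2 h. Groups were four mice, scored as number protected / number tested. This also gives the time course and time of peak effect.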

Mus musculus [2] = experiment: Anticonvulsant activity in Swiss mouse assessed as protection against seizures at 300 mg/kg, ip dosed 0.5 hrs before initiation of maximal electroconvulsions by maximal electroshock test; type: functional; method in brief: as §1
Mus musculus [3] = experiment: Anticonvulsant activity in Swiss mouse assessed as protection against seizures at 300 mg/kg, ip dosed 1 hr before initiation of maximal electroconvulsions by maximal electroshock test; type: functional; method in brief: as §1
Mus musculus [4] = experiment: Anticonvulsant activity in Swiss mouse assessed as protection against seizures at 300 mg/kg, ip dosed 2 hrs before initiation of maximal electroconvulsions by maximal electroshock test; type: functional; method in brief: as §1
Mus musculus [5] = experiment: Anticonvulsant activity in Swiss mouse assessed as protection against seizures at 100 mg/kg, ip dosed 0.25 hrs before initiation of maximal electroconvulsions by maximal electroshock test; type: functional; method in brief: as §1
Mus musculus [6] = experiment: Anticonvulsant activity in Swiss mouse assessed as protection against seizures at 100 mg/kg, ip dosed 0.5 hrs before initiation of maximal electroconvulsions by maximal electroshock test; type: functional; method in brief: as §1
Mus musculus [7] = experiment: Anticonvulsant activity in Swiss mouse assessed as protection against seizures at 100 mg/kg, ip dosed 1 hr before initiation of maximal electroconvulsions by maximal electroshock test; type: functional; method in brief: as §1
Mus musculus [8] = experiment: Anticonvulsant activity in Swiss mouse assessed as protection against seizures at 100 mg/kg, ip dosed 2 hrs before initiation of maximal electroconvulsions by maximal electroshock test; type: functional; method in brief: as §1
Mus musculus [9] = experiment: Anticonvulsant activity in Swiss mouse assessed as protection against seizures at 300 mg/kg, ip dosed 0.25 hrs before pentylenetetrazole challenge by subcutaneous pentylenetetrazole seizure test; type: functional; method in brief: as §1
Mus musculus [10] = experiment: Anticonvulsant activity in Swiss mouse assessed as protection against seizures at 300 mg/kg, ip dosed 0.5 hrs before pentylenetetrazole challenge by subcutaneous pentylenetetrazole seizure test; type: functional; method in brief: as §1
Mus musculus [11] = experiment: Anticonvulsant activity in Swiss mouse assessed as protection against seizures at 300 mg/kg, ip dosed 1 hr before pentylenetetrazole challenge by subcutaneous pentylenetetrazole seizure test; type: functional; method in brief: as §1
Mus musculus [12] = experiment: Anticonvulsant activity in Swiss mouse assessed as protection against seizures at 300 mg/kg, ip dosed 2 hrs before pentylenetetrazole challenge by subcutaneous pentylenetetrazole seizure test; type: functional; method in brief: as §1
Mus musculus [13] = experiment: Anticonvulsant activity in Swiss mouse assessed as protection against seizures at 100 mg/kg, ip dosed 0.25 hrs before pentylenetetrazole challenge by subcutaneous pentylenetetrazole seizure test; type: functional; method in brief: as §1
Mus musculus [14] = experiment: Anticonvulsant activity in Swiss mouse assessed as protection against seizures at 100 mg/kg, ip dosed 0.5 hrs before pentylenetetrazole challenge by subcutaneous pentylenetetrazole seizure test; type: functional; method in brief: as §1
Mus musculus [15] = experiment: Anticonvulsant activity in Swiss mouse assessed as protection against seizures at 100 mg/kg, ip dosed 1 hr before pentylenetetrazole challenge by subcutaneous pentylenetetrazole seizure test; type: functional; method in brief: as §1
Mus musculus [16] = experiment: Anticonvulsant activity in Swiss mouse assessed as protection against seizures at 100 mg/kg, ip dosed 2 hrs before pentylenetetrazole challenge by subcutaneous pentylenetetrazole seizure test; type: functional; method in brief: as §1
Mus musculus [17] = experiment: Anticonvulsant activity in Swiss mouse model of 6 Hz psychomotor seizure mode assessed as protection against seizures at 100 mg/kg, ip dosed 0.25 hrs before 6 Hz electrical stimulation by 6 Hz test; type: functional; method in brief: as §1
Mus musculus [18] = experiment: Anticonvulsant activity in Swiss mouse model of 6 Hz psychomotor seizure mode assessed as protection against seizures at 100 mg/kg, ip dosed 0.5 hrs before 6 Hz electrical stimulation by 6 Hz test; type: functional; method in brief: as §1
Mus musculus [19] = experiment: Anticonvulsant activity in Swiss mouse model of 6 Hz psychomotor seizure mode assessed as protection against seizures at 100 mg/kg, ip dosed 1 hr before 6 Hz electrical stimulation by 6 Hz test; type: functional; method in brief: as §1
Mus musculus [20] = experiment: Anticonvulsant activity in Swiss mouse model of 6 Hz psychomotor seizure mode assessed as protection against seizures at 100 mg/kg, ip dosed 2 hrs before 6 Hz electrical stimulation by 6 Hz test; type: functional; method in brief: as §1
Rattus norvegicus [21] = species on record: Rattus norvegicus; experiment: Inhibition of [3H]BTX binding to sodium channel site 2 in rat cerebral cortex synaptosomes at 100 uM incubated for 60 mins by scintillation counting based radioligand displacement assay; type: subcellular
Method in brief: (§2)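 Synaptoneurosomal preparations from rat cerebral cortex were used. The read-out was inhibition of specific [3H]BTX binding to the voltage-sensitive sodium channel (site 2), expressed as % inhibition of control specific binding. Compounds were tested at 1, 10, 100 and 500 μM. Inhibition above 50% was taken as significant.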

Rattus norvegicus [22] = species on record: Rattus norvegicus; experiment: Inhibition of [3H]BTX binding to sodium channel site 2 in rat cerebral cortex synaptosomes at 10 uM incubated for 60 mins by scintillation counting based radioligand displacement assay; type: subcellular; method in brief: as §2
Rattus norvegicus [23] = species on record: Rattus norvegicus; experiment: Inhibition of [3H]BTX binding to sodium channel site 2 in rat cerebral cortex synaptosomes at 1 uM incubated for 60 mins by scintillation counting based radioligand displacement assay; type: subcellular; method in brief: as §2
Mus musculus [24] = experiment: Anticonvulsant activity in ip dosed Swiss mouse assessed as protection against seizures measured at 0.25 hrs of time to peak effect by maximal electroshock test; type: functional
Method in brief: (§3)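 Median effective doses (ED50, mg/kg) were determined i.p. in mice at the time of peak effect in the MES, sc PTZ or 6 Hz tests. Only compounds giving at least 50% protection at 100 mg/kg in that test were taken forward.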

Mus musculus [25] = experiment: Anticonvulsant activity in ip dosed Swiss mouse assessed as protection against seizures measured at 0.25 hrs of time to peak effect by subcutaneous pentylenetetrazole seizure test; type: functional; method in brief: as §3
Mus musculus [26] = experiment: Anticonvulsant activity in ip dosed Swiss mouse assessed as protection against seizures measured at 0.25 hrs of time to peak effect by 6 Hz test by 6 Hz psychomotor seizure test; type: functional; method in brief: as §3
[27] = Toxicity in ip dosed Swiss mouse assessed as induction of motor performance impairment measured within 60 seconds measured at 0.25 hrs of time to peak effect by Chimney test; type: organism-based; settings: in vivo
Method in brief: (§4)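 Neurotoxicity was measured i.p. in mice by the chimney test for motor impairment. It was given as the median neurotoxic dose (TD50, mg/kg) at the time of peak effect.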

Mus musculus [28] = species on record: Mus musculus; experiment: Protective index, ratio of neurotoxic TD50 in Swiss mouse by Chimney test to anticonvulsant ED50 in Swiss mouse measured at 0.25 hrs of time to peak effect by maximal electroshock test
Method in brief: (§5)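 Protective index was calculated as TD50 (chimney test, mouse, i.p.) divided by ED50 from the matching MES, sc PTZ or 6 Hz test, both taken at the time of peak effect.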

Mus musculus [29] = experiment: Protective index, ratio of neurotoxic TD50 in Swiss mouse by Chimney test to anticonvulsant ED50 in Swiss mouse measured at 0.25 hrs of time to peak effect by subcutaneous pentylenetetrazole seizure test; type: functional; method in brief: as §5
Mus musculus [30] = species on record: Mus musculus; experiment: Protective index, ratio of neurotoxic TD50 in Swiss mouse by Chimney test to anticonvulsant ED50 in Swiss mouse measured at 0.25 hrs of time to peak effect by 6 Hz test by 6 Hz psychomotor seizure test; type: functional; method in brief: as §5
Mus musculus [31] = species on record: Mus musculus; experiment: Protective index, ratio of neurotoxic TD50 in Swiss mouse by Chimney test to anticonvulsant ED50 in Swiss mouse measured at 0.5 hrs of time to peak effect by maximal electroshock test; method in brief: as §5
Mus musculus [32] = experiment: Anticonvulsant activity in ip dosed Swiss mouse assessed as protection against seizures measured at 0.5 hrs of time to peak effect by maximal electroshock test; type: functional; method in brief: as §3
Mus musculus [33] = experiment: Anticonvulsant activity in ip dosed Swiss mouse assessed as protection against seizures measured at 0.5 hrs of time to peak effect by subcutaneous pentylenetetrazole seizure test; type: functional; method in brief: as §3
Mus musculus [34] = experiment: Anticonvulsant activity in ip dosed Swiss mouse assessed as protection against seizures measured at 0.5 hrs of time to peak effect by 6 Hz test by 6 Hz psychomotor seizure test; type: functional; method in brief: as §3
[35] = Toxicity in ip dosed Swiss mouse assessed as induction of motor performance impairment measured within 60 seconds measured at 0.5 hrs of time to peak effect by Chimney test; type: organism-based; settings: in vivo; method in brief: as §4
Mus musculus [36] = experiment: Protective index, ratio of neurotoxic TD50 in Swiss mouse by Chimney test to anticonvulsant ED50 in Swiss mouse measured at 0.5 hrs of time to peak effect by subcutaneous pentylenetetrazole seizure test; type: functional; method in brief: as §5
Mus musculus [37] = species on record: Mus musculus; experiment: Protective index, ratio of neurotoxic TD50 in Swiss mouse by Chimney test to anticonvulsant ED50 in Swiss mouse measured at 0.5 hrs of time to peak effect by 6 Hz test by 6 Hz psychomotor seizure test; type: functional; method in brief: as §5
Rattus norvegicus [38] = species on record: Rattus norvegicus; experiment: Inhibition of [3H]BTX binding to sodium channel site 2 in rat cerebral cortex synaptosomes at 500 uM incubated for 60 mins by scintillation counting based radioligand displacement assay; type: subcellular; method in brief: as §2

Row | SMILES | Activity (Mus musculus [1]) | Activity (Mus musculus [2]) | Activity (Mus musculus [3]) | Activity (Mus musculus [4]) | Activity (Mus musculus [5]) | Activity (Mus musculus [6]) | Activity (Mus musculus [7]) | Activity (Mus musculus [8]) | Activity (Mus musculus [9]) | Activity (Mus musculus [10]) | Activity (Mus musculus [11]) | Activity (Mus musculus [12]) | Activity (Mus musculus [13]) | Activity (Mus musculus [14]) | Activity (Mus musculus [15]) | Activity (Mus musculus [16]) | Activity (Mus musculus [17]) | Activity (Mus musculus [18]) | Activity (Mus musculus [19]) | Activity (Mus musculus [20]) | also measured
1 | CCC(C(=O)N1CCN(c2cccc(C(F)(F)F)c2)CC1)N1C(=O)CCC1=O (racemic) | 75% | 50% | 100% | 50% | 75% | 50% | 0% | 0% | 100% | 75% | 75% | 75% | 50% | 75% | 25% | 25% | 100% | 100% | 75% | 50% | inhibition (Rattus norvegicus [21]): 8.8%; inhibition (Rattus norvegicus [22]): 9.5%; inhibition (Rattus norvegicus [23]): 8.4%; ED50 (Mus musculus [24]): 58.9 mg/kg; ED50 (Mus musculus [25]): 83.2 mg/kg; ED50 (Mus musculus [26]): 19.9 mg/kg; TD50 at 0.25 h [27]: 199 mg/kg; Ratio TD50/ED50 (Mus musculus [28]): 3.38; Ratio TD50/ED50 (Mus musculus [29]): 2.39; Ratio TD50/ED50 (Mus musculus [30]): 10; Ratio TD50/ED50 (Mus musculus [31]): 1.88; ED50 (Mus musculus [32]): 91.7 mg/kg; ED50 (Mus musculus [33]): 78.6 mg/kg; ED50 (Mus musculus [34]): 42.3 mg/kg; TD50 at 0.5 h [35]: 173 mg/kg; Ratio TD50/ED50 (Mus musculus [36]): 2.19; Ratio TD50/ED50 (Mus musculus [37]): 4.08; inhibition (Rattus norvegicus [38]): 69.5%
2 | CC(C(=O)N1CCN(c2cccc(Cl)c2)CC1)N1C(=O)CCC1=O (racemic) | 75% | 100% | 75% | 50% | 50% | 75% | 50% | 0% | 75% | 75% | 75% | 75% | 50% | 75% | 50% | 25% | 100% | 100% | 75% | 25% | Ratio TD50/ED50 (Mus musculus [31]): 1.69; ED50 (Mus musculus [32]): 119 mg/kg; ED50 (Mus musculus [33]): 69.6 mg/kg; ED50 (Mus musculus [34]): 50.4 mg/kg; TD50 at 0.5 h [35]: 202 mg/kg; Ratio TD50/ED50 (Mus musculus [36]): 2.9; Ratio TD50/ED50 (Mus musculus [37]): 4
